These results are taken from ChEMBL document CHEMBL4308845, “Allosteric Activation of Striatal-Enriched Protein Tyrosine Phosphatase (STEP, PTPN5) by a Fragment-like Molecule” (J Med Chem, 2019).

For this test, the species on record is Homo sapiens. Put plainly: Activation of human STEP46 (197 to 565 residues) expressed in Escherichia coli BL21(DE3) at 100 uM using biotin-pFyn peptide substrate after 60 mins by AlphaLISA assay relative to control. The method, boiled down: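 STEP46 (50 nM final) with biotinylated pFyn peptide (20 nM final) and compound in 1% DMSO, 60 min at room temperature in the dark. Detection by anti non-phospho Src/Tyr416 antibody in stop buffer containing 10 μM orthovanadate, plus protein A acceptor and streptavidin donor beads, 15 min each. % CTL computed against enzyme (100%) and no-enzyme (0%) controls.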

As to `N=C(N)Nc1cc(C2CCNCC2)cc(C(F)(F)F)c1`, the Activity came out at 33%.
